Measurements: ChEMBL document CHEMBL2176995, “An oral sphingosine 1-phosphate receptor 1 (S1P(1)) antagonist prodrug with efficacy in vivo: discovery, synthesis, and evaluation” (J Med Chem, 2012)
Values after ≈ are worked out from the molar mass of the structure shown. Blank lines part the entries; values can stand above or below the compound they belong to. Active and inactive are the calls of the source. The rule behind the calls is not given here.

Experiments:
Rattus norvegicus [1] = test: Reduction in peripheral blood lymphocytes in Lewis rat assessed as remaining circulating lymphocytes level at 100 mg/kg, po administered as single dose measured 14 hrs post dose by automated hematology analyzer; assay type: functional
How it was run: (§1)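 Male Lewis rats receive a single oral dose of compound or vehicle, freshly made in 30% PEG200/buffer. Blood (<200 μL) is drawn by sublingual puncture under isoflurane 5% v/v at baseline and later time points. Lymphocytes are counted on an automated hematology analyzer, and each animal's change is expressed as percent of its own pre-treatment baseline.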

[2] = Solubility in pH 6.8 buffer; assay type: physicochemical
[3] = biological target: T1, Sphingosine 1-phosphate receptor 1 (Homo sapiens, UniProt P21453); test: Antagonist activity at human S1P1R receptor expressed in CHO cell membranes by [35S]GTPgamma binding assay; assay type: functional
How it was run: (§2)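 Membranes from CHO clones stably expressing human S1P1 (1−5 μg/well), with S1P2–S1P5 handled comparably. Compound preincubated 15 min, then S1P (4 nM final) and GTPγ³⁵S (0.2 nM final) added. Shaken 120 min at room temperature, then SPA counting. Eight concentrations in duplicate; IC₅₀ from curve fit, mean of ≥3 determinations ± SEM.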

Rattus norvegicus [4] = test: Reduction in peripheral blood lymphocytes in Lewis rat assessed as remaining circulating lymphocytes level at 100 mg/kg, po administered as single dose measured 8 hrs post dose by automated hematology analyzer; assay type: functional; how it was run: as §1
Rattus norvegicus [5] = test: Reduction in peripheral blood lymphocytes in Lewis rat assessed as remaining circulating lymphocytes level at 30 mg/kg, po administered as single dose measured 14 hrs post dose by automated hematology analyzer; assay type: functional; how it was run: as §1
Rattus norvegicus [6] = test: Reduction in peripheral blood lymphocytes in Lewis rat assessed as remaining circulating lymphocytes level at 30 mg/kg, po administered as single dose measured 24 hrs post dose by automated hematology analyzer; assay type: functional; how it was run: as §1
Rattus norvegicus [7] = test: Reduction in peripheral blood lymphocytes in Lewis rat assessed as remaining circulating lymphocytes level at 100 mg/kg, po administered as single dose measured 24 hrs post dose by automated hematology analyzer; assay type: functional; how it was run: as §1
Rattus norvegicus [8] = test: Increase in allograft survival in stringent Dark Agouti to Lewis rat heterotopic vascular heart allotransplantation model assessed as allograft mean survival time at 10 mg/kg, po bid (reference value: 6 days); assay type: functional
How it was run: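 Hearts from DA donors were transplanted into Lewis recipients, with dosing starting 3 days pre-transplant. The PKC inhibitor was given po b.i.d., mixed in D-glucose and dissolved in PEG400, distilled water and 0.1 M aqueous HCl. Vehicle controls were dosed po b.i.d. Endpoint was graft survival to rejection or predefined termination, reported as median days. Histology used H&E and trichrome with acute rejection scoring.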

[9] = biological target: T2, Sphingosine 1-phosphate receptor 5 (Homo sapiens, UniProt Q9H228); test: Antagonist activity at human S1P5R receptor expressed in CHO cell membranes by [35S]GTPgamma binding assay; assay type: functional; how it was run: as §2
[10] = biological target: T1, Sphingosine 1-phosphate receptor 1; test: Agonist activity at human S1P1R receptor expressed in CHO cell membranes by [35S]GTPgamma binding assay; assay type: functional
[11] = biological target: T3, Sphingosine 1-phosphate receptor 2 (Homo sapiens, UniProt O95136); test: Agonist activity at human S1P2R receptor expressed in CHO cell membranes by [35S]GTPgamma binding assay; assay type: functional
[12] = biological target: T3, Sphingosine 1-phosphate receptor 2; test: Antagonist activity at human S1P2R receptor expressed in CHO cell membranes by [35S]GTPgamma binding assay; assay type: functional; how it was run: as §2
[13] = biological target: T4, Sphingosine 1-phosphate receptor 3 (Homo sapiens, UniProt Q99500); test: Antagonist activity at human S1P3R receptor expressed in CHO cell membranes by [35S]GTPgamma binding assay; assay type: functional; how it was run: as §2
[14] = biological target: T1, Sphingosine 1-phosphate receptor 1; test: Competitive binding affinity to human S1P1R receptor expressed in CHO cell membranes by Schild plot analysis
[15] = biological target: T5, Sphingosine 1-phosphate receptor 4 (Homo sapiens, UniProt O95977); test: Agonist activity at human S1P4R receptor expressed in CHO cell membranes by [35S]GTPgamma binding assay; assay type: functional
T5 sequence (O95977 whole entry): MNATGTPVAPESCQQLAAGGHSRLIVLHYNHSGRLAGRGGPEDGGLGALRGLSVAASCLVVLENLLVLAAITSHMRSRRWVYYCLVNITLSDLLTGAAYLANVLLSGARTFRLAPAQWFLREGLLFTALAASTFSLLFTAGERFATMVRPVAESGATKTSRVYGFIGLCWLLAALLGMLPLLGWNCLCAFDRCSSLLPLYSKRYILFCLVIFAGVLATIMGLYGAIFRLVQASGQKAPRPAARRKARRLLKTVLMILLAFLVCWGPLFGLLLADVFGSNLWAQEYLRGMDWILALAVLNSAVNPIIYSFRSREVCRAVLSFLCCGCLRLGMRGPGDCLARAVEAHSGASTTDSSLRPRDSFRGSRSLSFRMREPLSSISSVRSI

[16] = biological target: T4, Sphingosine 1-phosphate receptor 3; test: Agonist activity at human S1P3R receptor expressed in CHO cell membranes by [35S]GTPgamma binding assay; assay type: functional
[17] = biological target: T2, Sphingosine 1-phosphate receptor 5; test: Agonist activity at human S1P5R receptor expressed in CHO cell membranes by [35S]GTPgamma binding assay; assay type: functional
[18] = biological target: T5, Sphingosine 1-phosphate receptor 4; test: Antagonist activity at human S1P4R receptor expressed in CHO cell membranes by [35S]GTPgamma binding assay; assay type: functional; how it was run: as §2
Rattus norvegicus [19] = test: Increase in allograft survival in stringent Dark Agouti to Lewis rat heterotopic vascular heart allotransplantation model assessed as allograft mean survival time at 0.1 mg/kg, po qd co-treated with 0.3 mg/kg, qd everolimus; assay type: functional
Rattus norvegicus [20] = test: Increase in allograft survival in stringent Dark Agouti to Lewis rat heterotopic vascular heart allotransplantation model assessed as allograft mean survival time at 0.1 mg/kg, po qd co-treated with 10 mg/kg, po bid sotrastaurin; assay type: functional
Rattus norvegicus [21] = test: Reduction in peripheral blood lymphocytes in Lewis rat assessed as remaining circulating lymphocytes level at 100 mg/kg, po administered as single dose measured 12 hrs post dose by automated hematology analyzer; assay type: functional; how it was run: as §1
Rattus norvegicus [22] = test: Increase in allograft survival in stringent Dark Agouti to Lewis rat heterotopic vascular heart allotransplantation model assessed as allograft mean survival time at 0.3 mg/kg, po qd (reference value: 6 days); assay type: functional
Rattus norvegicus [23] = test: Reduction in peripheral blood lymphocytes in Lewis rat assessed as remaining circulating lymphocytes level at 100 mg/kg, po administered as single dose measured 14 to 48 hrs post dose by automated hematology analyzer

T1 sequence (P21453 whole entry): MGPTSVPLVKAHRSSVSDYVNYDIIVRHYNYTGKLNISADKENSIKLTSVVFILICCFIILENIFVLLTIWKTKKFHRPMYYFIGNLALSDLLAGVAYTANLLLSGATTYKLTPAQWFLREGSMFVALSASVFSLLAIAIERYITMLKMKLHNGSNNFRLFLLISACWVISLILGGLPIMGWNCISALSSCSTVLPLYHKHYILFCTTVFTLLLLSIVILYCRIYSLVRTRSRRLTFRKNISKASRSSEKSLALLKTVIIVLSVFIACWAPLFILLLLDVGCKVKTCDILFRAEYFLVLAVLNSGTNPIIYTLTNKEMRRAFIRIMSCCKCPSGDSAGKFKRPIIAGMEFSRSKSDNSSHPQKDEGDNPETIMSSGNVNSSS
T3 sequence (O95136 whole entry): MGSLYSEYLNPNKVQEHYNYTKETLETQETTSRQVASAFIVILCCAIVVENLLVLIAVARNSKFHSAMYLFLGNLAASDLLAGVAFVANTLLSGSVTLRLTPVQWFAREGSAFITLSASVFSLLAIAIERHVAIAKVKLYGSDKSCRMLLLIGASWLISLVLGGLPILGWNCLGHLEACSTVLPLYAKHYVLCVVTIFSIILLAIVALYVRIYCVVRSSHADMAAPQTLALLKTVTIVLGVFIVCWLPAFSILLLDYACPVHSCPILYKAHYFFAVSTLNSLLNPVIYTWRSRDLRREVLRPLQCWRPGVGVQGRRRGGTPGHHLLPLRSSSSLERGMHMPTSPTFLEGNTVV
T2 sequence (Q9H228 whole entry): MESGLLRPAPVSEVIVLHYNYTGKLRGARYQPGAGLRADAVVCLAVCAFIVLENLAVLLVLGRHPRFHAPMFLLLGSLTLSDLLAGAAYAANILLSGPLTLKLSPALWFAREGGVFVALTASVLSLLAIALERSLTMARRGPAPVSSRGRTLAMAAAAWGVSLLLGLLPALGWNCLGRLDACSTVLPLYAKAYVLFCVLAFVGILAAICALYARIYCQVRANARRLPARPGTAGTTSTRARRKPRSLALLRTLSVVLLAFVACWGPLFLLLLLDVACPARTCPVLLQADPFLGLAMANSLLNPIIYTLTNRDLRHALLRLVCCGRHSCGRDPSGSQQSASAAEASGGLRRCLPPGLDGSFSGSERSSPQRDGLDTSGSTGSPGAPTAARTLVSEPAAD
T4 sequence (Q99500 whole entry): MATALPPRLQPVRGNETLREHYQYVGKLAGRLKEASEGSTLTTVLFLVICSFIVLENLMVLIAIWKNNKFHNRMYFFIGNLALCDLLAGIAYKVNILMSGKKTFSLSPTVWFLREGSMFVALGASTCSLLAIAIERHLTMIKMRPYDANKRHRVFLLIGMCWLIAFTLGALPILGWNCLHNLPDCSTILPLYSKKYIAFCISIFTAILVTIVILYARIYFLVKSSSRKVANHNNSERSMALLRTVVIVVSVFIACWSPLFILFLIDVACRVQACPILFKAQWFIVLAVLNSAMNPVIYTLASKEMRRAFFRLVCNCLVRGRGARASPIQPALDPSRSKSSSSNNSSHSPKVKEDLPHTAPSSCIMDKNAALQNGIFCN

SMILES: Cc1cc(S(=O)(=O)Nc2cccc(-c3cc(C)c(C(=O)N[C@@H](C)C(=O)O)c(C)c3)c2)c(C)cc1Cl
- IC50 [3]: 2.6 nM
- Activity (Rattus norvegicus [4]): 20%

SMILES: Cc1cc(S(=O)(=O)Nc2cccc(-c3cc(C)c(C(=O)N[C@@H](CCN)C(=O)O)c(C)c3)c2)c(C)cc1Cl
- IC50 [3]: 2.1 nM

SMILES: COC(=O)[C@H](CCN(C)C)NC(=O)c1c(C)cc(-c2cccc(NS(=O)(=O)c3cc(C)c(Cl)cc3C)c2)cc1C
- Activity (Rattus norvegicus [7]): 24%
- Activity (Rattus norvegicus [1]): 15%

SMILES: COC(=O)[C@H](CCN)NC(=O)c1c(C)cc(-c2cccc(NS(=O)(=O)c3cc(C)c(Cl)cc3C)c2)cc1C
- Activity (Rattus norvegicus [1]): 76%

SMILES: CN1CCN(c2nc(C3=C(c4c[nH]c5ccccc45)C(=O)NC3=O)c3ccccc3n2)CC1 [SOTRASTAURIN]
- MST (Rattus norvegicus [8]): 7 days

SMILES: CCCCCCCCc1ccc(CCC(N)(CO)CO)cc1 [FINGOLIMOD]
- MST (Rattus norvegicus [19]): 38 days
- MST (Rattus norvegicus [20]): >68.5 days

SMILES: Cc1cc(S(=O)(=O)Nc2cccc(-c3cc(C)c(C(=O)N(C)[C@@H](C)C(=O)O)c(C)c3)c2)c(C)cc1Cl
- Activity (Rattus norvegicus [21]): 19%
- IC50 [3]: 6.1 nM

SMILES: CO[C@H]1C[C@@H]2CC[C@@H](C)[C@@](O)(O2)C(=O)C(=O)N2CCCC[C@H]2C(=O)O[C@H]([C@H](C)C[C@@H]2CC[C@@H](OCCO)[C@H](OC)C2)CC(=O)[C@H](C)/C=C(\C)[C@@H](O)[C@@H](OC)C(=O)[C@H](C)C[C@H](C)/C=C/C=C/C=C/1C [EVEROLIMUS]
- MST (Rattus norvegicus [22]): 7 days

SMILES: COC(=O)[C@H](C)NC(=O)c1c(C)cc(-c2cccc(NS(=O)(=O)c3cc(C)c(Cl)cc3C)c2)cc1C
- Activity (Rattus norvegicus [1]): 24%

SMILES: Cc1cc(S(=O)(=O)Nc2cccc(-c3cc(C)c(C(=O)N[C@H]4CCNC4=O)c(C)c3)c2)c(C)cc1Cl
- Activity (Rattus norvegicus [23]): inactive

SMILES: COC(=O)[C@@H](CCN(C)C)N(C)C(=O)c1c(C)cc(-c2cccc(NS(=O)(=O)c3cc(C)c(Cl)cc3C)c2)cc1C
- Activity (Rattus norvegicus [5]): 67%

Further lines, with some results ahead:

- solubility [2]: < 4 µM
SMILES: COC(=O)[C@H](CN(C)C)N(C)C(=O)c1c(C)cc(-c2cccc(NS(=O)(=O)c3cc(C)c(Cl)cc3C)c2)cc1C
- Activity (Rattus norvegicus [1]): 37%

- solubility [2]: 15 µM (≈ 9 µg/mL)
SMILES: Cc1cc(S(=O)(=O)Nc2cccc(-c3cc(C)c(C(=O)N(C)[C@@H](C)C(=O)OCCN(C)C)c(C)c3)c2)c(C)cc1Cl
- Activity (Rattus norvegicus [5]): 25%
- Activity (Rattus norvegicus [6]): 49%

- IC50 [3]: 12 nM
SMILES: Cc1cc(S(=O)(=O)Nc2cccc(-c3cc(C)c(C(=O)N[C@@H](CCN(C)C)C(=O)O)c(C)c3)c2)c(C)cc1Cl

- IC50 [3]: 8.4 nM
SMILES: Cc1cc(S(=O)(=O)Nc2cccc(-c3cc(C)c(C(=O)N(C)[C@@H](CN(C)C)C(=O)O)c(C)c3)c2)c(C)cc1Cl

- solubility [2]: < 4 µM
SMILES: COC(=O)[C@H](C)N(C)C(=O)c1c(C)cc(-c2cccc(NS(=O)(=O)c3cc(C)c(Cl)cc3C)c2)cc1C
- Activity (Rattus norvegicus [1]): 21%

- solubility [2]: < 4 µM
SMILES: CCOC(=O)[C@H](CCN(C)C)N(C)C(=O)c1c(C)cc(-c2cccc(NS(=O)(=O)c3cc(C)c(Cl)cc3C)c2)cc1C
- Activity (Rattus norvegicus [5]): 28%
- Activity (Rattus norvegicus [6]): 48%

- IC50 [9]: 978 nM
- EC50 [10]: > 10000 nM
- EC50 [11]: > 10000 nM
- IC50 [12]: > 10000 nM
- IC50 [13]: 802 nM
- IC50 [3]: 3.4 nM
- Kd [14]: 0.67 nM
- EC50 [15]: 1200 nM
- EC50 [16]: > 10000 nM
- EC50 [17]: > 10000 nM
- IC50 [18]: > 10000 nM
SMILES: Cc1cc(S(=O)(=O)Nc2cccc(-c3cc(C)c(C(=O)N(C)[C@@H](CCN(C)C)C(=O)O)c(C)c3)c2)c(C)cc1Cl

- IC50 [3]: 20 nM
SMILES: Cc1cc(S(=O)(=O)Nc2cccc(-c3cc(C)c(C(=O)N(C)[C@H](CCN(C)C)C(=O)O)c(C)c3)c2)c(C)cc1Cl
